The source made the active and inactive calls. The rule behind the calls is not given here.
What was measured:
MCF7 [1] = assay: Cytotoxicity against human MCF7 cells assessed as growth inhibition after 96 hrs by SRB assay; type: functional, cell-based; details: MCF7, 96 h
In short: (§1)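 SRB viability assay. Cells are seeded for 24 h, then exposed for 96 h to a concentration series from 20 mM DMSO stocks, with a DMSO control. Cells are fixed in 50% TCA (2 h, 4 °C), stained with 0.4% SRB for 10 min and washed with 1% acetic acid. Bound dye is dissolved in 10 mM Tris base and read at 515 nm. IC50 is averaged from at least 3 independent experiments. SI is IC50 in HAF divided by IC50 in the cancer line.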

MCF7 [2] = assay: Induction of apoptosis in human MCF7 cells assessed as late apoptotic cells at 1 uM after 24 hrs by annexin V-FITC/propidium iodide staining-based flow cytometric analysis (reference value: 0.84%); type: functional
NCI/ADR-RES [3] = assay: Induction of apoptosis in human MCF7/ADR cells assessed as late apoptotic cells at 1 uM after 24 hrs by annexin V-FITC/propidium iodide staining-based flow cytometric analysis (reference value: 1.48%); type: functional
MCF7 [4] = assay: Induction of apoptosis in human MCF7 cells assessed as early apoptotic cells at 1 uM after 24 hrs by annexin V-FITC/propidium iodide staining-based flow cytometric analysis (reference value: 0.74%); type: functional
[5] = Cytotoxicity against human MCF7/ADR cells assessed as growth inhibition after 96 hrs by SRB assay; type: functional, cell-based; details: NCI/ADR-RES; in short: as §1
NCI/ADR-RES [6] = assay: Induction of apoptosis in human MCF7/ADR cells assessed as early apoptotic cells at 1 uM after 24 hrs by annexin V-FITC/propidium iodide staining-based flow cytometric analysis (reference value: 0.67%); type: functional
MDA-MB-231 [7] = assay: Cytotoxicity against human MDA-MB-231 cells assessed as growth inhibition after 96 hrs by SRB assay; type: functional, cell-based; details: MDA-MB-231, 96 h; in short: as §1
MCF7 [8] = assay: Induction of apoptosis in human MCF7 cells assessed as late apoptotic cells at 80 uM after 24 hrs by annexin V-FITC/propidium iodide staining-based flow cytometric analysis (reference value: 0.84%); type: functional
MDA-MB-231 [9] = assay: Antimetastatic activity against human MDA-MB-231 cells at 10 to 50 uM after 12 hrs by transwell assay relative to control; type: functional, cell-based
In short: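 Transwell migration: 8 × 10^4 MDA-MB-231 cells in serum-free medium in the upper chamber, with 10% FBS medium below. Compound added to both chambers, then 12 h migration. Non-migrated cells swabbed off. Migrated cells fixed in 4% paraformaldehyde for 30 min, stained with 0.1% crystal violet for 5 min, and counted in 5 random fields. Inhibition normalized to untreated control migration.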

HT-29 [10] = assay: Selectivity index, ratio of IC50 for HAF to IC50 for human HT-29 cells; in short: as §1
NCI/ADR-RES [11] = assay: Selectivity index, ratio of IC50 for HAF to IC50 for human MCF7/ADR cells; in short: as §1
NCI/ADR-RES [12] = assay: Induction of apoptosis in human MCF7/ADR cells assessed as early apoptotic cells at 80 uM after 24 hrs by annexin V-FITC/propidium iodide staining-based flow cytometric analysis (reference value: 0.67%); type: functional
[13] = Cytotoxicity against human HCT116 cells assessed as growth inhibition after 96 hrs by SRB assay; type: functional, cell-based; details: HCT-116, 96 h; in short: as §1
DU-145 [14] = assay: Cytotoxicity against human DU145 cells assessed as growth inhibition after 96 hrs by SRB assay; type: functional, cell-based; details: DU-145, 96 h; in short: as §1
HT-29 [15] = assay: Cytotoxicity against human HT-29 cells assessed as growth inhibition after 96 hrs by SRB assay; type: functional, cell-based; details: HT-29, 96 h; in short: as §1
[16] = Selectivity index, ratio of IC50 for HAF to IC50 for human MDA-MB-231 cells; in short: as §1
[17] = Cytotoxicity against human PC3 cells assessed as growth inhibition after 96 hrs by SRB assay; type: functional, cell-based; details: PC-3, 96 h; in short: as §1
HCT-116 = assay: Selectivity index, ratio of IC50 for HAF to IC50 for human HCT116 cells; in short: as §1
PC-3 = assay: Selectivity index, ratio of IC50 for HAF to IC50 for human PC3 cells; in short: as §1
NCI/ADR-RES [18] = assay: Induction of apoptosis in human MCF7/ADR cells assessed as late apoptotic cells at 80 uM after 24 hrs by annexin V-FITC/propidium iodide staining-based flow cytometric analysis (reference value: 1.48%); type: functional
4T1 [19] = assay: Selectivity index, ratio of IC50 for HAF to IC50 for mouse 4T1 cells; in short: as §1
T47D [20] = assay: Selectivity index, ratio of IC50 for HAF to IC50 for human T47D cells; in short: as §1
MCF7 [21] = assay: Induction of apoptosis in human MCF7 cells assessed as early apoptotic cells at 80 uM after 24 hrs by annexin V-FITC/propidium iodide staining-based flow cytometric analysis (reference value: 0.74%); type: functional
MDA-MB-231 [22] = assay: Induction of apoptosis in human MDA-MB-231 cells assessed as late apoptotic cells at 80 uM after 24 hrs by annexin V-FITC/propidium iodide staining-based flow cytometric analysis (reference value: 2.4%)
[23] = Cytotoxicity against HAF assessed as growth inhibition after 96 hrs by SRB assay; details: Homo sapiens; in short: as §1
4T1 [24] = assay: Cytotoxicity against mouse 4T1 cells assessed as growth inhibition after 96 hrs by SRB assay; type: functional, cell-based; details: 4T1, 96 h; in short: as §1
MDA-MB-231 [25] = assay: Induction of apoptosis in human MDA-MB-231 cells assessed as early apoptotic cells at 80 uM after 24 hrs by annexin V-FITC/propidium iodide staining-based flow cytometric analysis (reference value: 0.59%)
DU-145 [26] = assay: Selectivity index, ratio of IC50 for HAF to IC50 for human DU145 cells; in short: as §1
MCF7 [27] = assay: Selectivity index, ratio of IC50 for HAF to IC50 for human MCF7 cells; in short: as §1
T47D [28] = assay: Cytotoxicity against human T47D cells assessed as growth inhibition after 96 hrs by SRB assay; type: functional, cell-based; in short: as §1
MDA-MB-231 [29] = assay: Induction of apoptosis in human MDA-MB-231 cells assessed as early apoptotic cells at 5 uM after 24 hrs by annexin V-FITC/propidium iodide staining-based flow cytometric analysis (reference value: 0.59%); type: functional
NCI/ADR-RES [30] = assay: Induction of apoptosis in human MCF7/ADR cells assessed as late apoptotic cells at 20 uM after 24 hrs by annexin V-FITC/propidium iodide staining-based flow cytometric analysis (reference value: 1.48%); type: functional
NCI/ADR-RES [31] = assay: Induction of apoptosis in human MCF7/ADR cells assessed as early apoptotic cells at 20 uM after 24 hrs by annexin V-FITC/propidium iodide staining-based flow cytometric analysis (reference value: 0.67%); type: functional
MDA-MB-231 [32] = assay: Antimetastatic activity against human MDA-MB-231 cells at 2.5 to 10 uM after 12 hrs by transwell assay; type: functional, cell-based
MDA-MB-231 [33] = assay: Induction of apoptosis in human MDA-MB-231 cells assessed as late apoptotic cells at 5 uM after 24 hrs by annexin V-FITC/propidium iodide staining-based flow cytometric analysis (reference value: 2.4%); type: functional
MCF7 [34] = assay: Induction of apoptosis in human MCF7 cells assessed as late apoptotic cells at 20 uM after 24 hrs by annexin V-FITC/propidium iodide staining-based flow cytometric analysis (reference value: 0.84%); type: functional
MCF7 [35] = assay: Induction of apoptosis in human MCF7 cells assessed as early apoptotic cells at 20 uM after 24 hrs by annexin V-FITC/propidium iodide staining-based flow cytometric analysis (reference value: 0.74%); type: functional

In the case of CC(=O)O[C@@]12CO[C@@H]1C[C@H](O)[C@@]1(C)C(=O)[C@H](O)C3=C(C)[C@@H](OC(=O)[C@H](O)[C@@H](NC(=O)OC(C)(C)C)c4ccccc4)C[C@@](O)([C@@H](OC(=O)c4ccccc4)[C@H]21)C3(C)C.O.O.O [DOCETAXEL], the IC50 (MCF7 [1]) is reported as 0.005 µM, the Activity (MCF7 [2]) is reported as 10.63% and the Activity (NCI/ADR-RES [3]) is reported as 1.58%. For the same compound, the Activity (MCF7 [4]) was 5.61%, the IC50 [5] was 5.18 µM and the Activity (NCI/ADR-RES [6]) was 1.38%.

C=C(C)[C@@H]1CC[C@]2(C(=O)O)CC[C@]3(C)[C@H](CC[C@@H]4[C@@]5(C)CC[C@H](O)C(C)(C)[C@@H]5CC[C@]43C)[C@@H]12 [BETULINIC ACID] showed an IC50 (MDA-MB-231 [7]) of 34.6 µM, an IC50 (MCF7 [1]) of 22.6 µM and an Activity (MCF7 [8]) of 1.3%. The Activity (MDA-MB-231 [9]) was “Active”, the Ratio IC50 (HT-29 [10]) was 2 and the “Ratio IC50” value (NCI/ADR-RES [11]) was 0.9. The Activity (NCI/ADR-RES [12]) was 4.6%, the IC50 [13] was 22.1 µM and the IC50 (DU-145 [14]) was 36.2 µM. For the same compound, the IC50 (HT-29 [15]) was 17.3 µM, the Ratio IC50 [16] was 1 and the IC50 [17] was 27.5 µM. The Ratio IC50 (HCT-116) was 1.6, the Ratio IC50 (PC-3) was 1.3 and the Activity (NCI/ADR-RES [18]) was 2.64%. It also gave a Ratio IC50 (4T1 [19]) of 2.5, a Ratio IC50 (T47D [20]) of 2.2 and an Activity (MCF7 [21]) of 16.58%. The Activity (MDA-MB-231 [22]) was 27.58%, the IC50 [5] was 38.5 µM and the IC50 [23] was 34.5 µM. For the same compound, the IC50 (4T1 [24]) was 14 µM, the Activity (MDA-MB-231 [25]) was 1.94% and the “Ratio IC50” value (DU-145 [26]) was 0.9. For the same compound, the Ratio IC50 (MCF7 [27]) was 1.5 and the IC50 (T47D [28]) was 15.6 µM.

Work on C=C(C)[C@@H]1CC[C@]2(C(=O)O)CC[C@]3(C)[C@H](CC[C@@H]4[C@@]5(C)CC[C@H](NC(=O)C6CCNCC6)C(C)(C)[C@@H]5CC[C@]43C)[C@@H]12 yielded an Activity (MDA-MB-231 [29]) of 5.56%, an IC50 (MDA-MB-231 [7]) of 1.01 µM and an Activity (NCI/ADR-RES [30]) of 6.35%. For the same compound, the IC50 (MCF7 [1]) was 0.54 µM, the Activity (NCI/ADR-RES [31]) was 12.81% and the Activity (MDA-MB-231 [32]) was “Active”. It also gave a Ratio IC50 (HT-29 [10]) of 4.6, a Ratio IC50 (NCI/ADR-RES [11]) of 13.5 and an IC50 [13] of 1.11 µM. It also gave an IC50 (DU-145 [14]) of 2.45 µM, an Activity (MDA-MB-231 [33]) of 25.87% and an IC50 (HT-29 [15]) of 0.97 µM. It also gave a Ratio IC50 [16] of 4.4, an IC50 [17] of 1.11 µM and an Activity (MCF7 [34]) of 4.15%. For the same compound, the Ratio IC50 (HCT-116) was 4, the Ratio IC50 (PC-3) was 4 and the Ratio IC50 (4T1 [19]) was 2.5. It also gave a Ratio IC50 (T47D [20]) of 3.2, an Activity (MCF7 [35]) of 16.17% and an IC50 [5] of 0.33 µM. For the same compound, the IC50 [23] was 4.45 µM, the IC50 (4T1 [24]) was 1.77 µM and the “Ratio IC50” value (DU-145 [26]) was 1.8. It also gave a Ratio IC50 (MCF7 [27]) of 8.2 and an IC50 (T47D [28]) of 1.4 µM.
